The values below come from ChEMBL document CHEMBL1255228 (J Med Chem, 2010).

One assay has as its target Cannabinoid receptor 1 (Rattus norvegicus, UniProt P20272). Put plainly: Displacement of [3H]CP55940 from rat brain CB1 receptor. A general note: Loss of bound radioactivity is the signal in a displacement assay; it reports binding, not function.
Assay [1] deals with Cannabinoid receptor 2 (Mus musculus, UniProt P47936). As to the kind of experiment: Displacement of [3H]CP55940 from mouse spleen CB2 receptor. It is filed as tissue-based.
Assay [2] deals with Cannabinoid receptor 2 (Homo sapiens, UniProt P34972). As to the kind of experiment: Displacement of [3H]CP55940 from human CB2 receptor expressed in HEK293 cells. It is filed as cell-based.
Assay [3] relates to Rattus norvegicus. Put plainly: Antinociceptive activity in sc dosed Sprague-Dawley rat assessed as thermal-stimulus induced tail flick latency after 120 mins. The assay is classed as functional. The settings on record: 2 h. The gist of the method: (§1)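 Female Sprague-Dawley rats (200–350 g, n=5-6/group), tested repeatedly with ≥3 days between sessions. Drug given s.c. (1.0 ml/kg) in 20% ethanol/20% alkamuls/60% saline diluted with saline; morphine in saline. Lamp set for 2–3 sec baseline, 6.0 sec cut-off; two baselines at 10 min intervals; latency read at 30, 60, 120, 180, 360 min. Expressed as %MPE.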
Background: Hot-plate and tail-flick tests time the reaction to a heat stimulus.

For assay [4], the system named is Rattus norvegicus. Put plainly: Antinociceptive activity in Sprague-Dawley rat assessed as reduction in heat-induced tail flick latency at 0.1 mg/kg, sc after 120 mins. It is filed as functional. The arrangement: scale not given: the % may be the effect or the level left. The settings on record: route subcutaneous. Put shortly:
as §1

For assay [5], the species on record is Rattus norvegicus. Put plainly: Antinociceptive activity in Sprague-Dawley rat assessed as reduction in heat-induced tail flick latency. The assay is classed as functional. More on the design: scale not given: the % may be the effect or the level left. Put shortly: as §1

Chain of Cannabinoid receptor 2 (Homo sapiens, UniProt P34972) (P34972 whole entry): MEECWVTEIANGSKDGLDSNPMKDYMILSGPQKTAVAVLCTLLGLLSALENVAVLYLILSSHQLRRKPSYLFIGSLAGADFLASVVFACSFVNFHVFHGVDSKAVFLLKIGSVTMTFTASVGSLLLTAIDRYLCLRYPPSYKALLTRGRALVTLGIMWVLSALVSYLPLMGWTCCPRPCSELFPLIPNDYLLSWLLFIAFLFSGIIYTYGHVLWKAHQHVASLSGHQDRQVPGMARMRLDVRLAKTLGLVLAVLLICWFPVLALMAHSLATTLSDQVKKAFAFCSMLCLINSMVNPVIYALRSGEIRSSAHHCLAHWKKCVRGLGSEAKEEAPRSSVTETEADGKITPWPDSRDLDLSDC
Chain of Cannabinoid receptor 1 (P20272 whole entry): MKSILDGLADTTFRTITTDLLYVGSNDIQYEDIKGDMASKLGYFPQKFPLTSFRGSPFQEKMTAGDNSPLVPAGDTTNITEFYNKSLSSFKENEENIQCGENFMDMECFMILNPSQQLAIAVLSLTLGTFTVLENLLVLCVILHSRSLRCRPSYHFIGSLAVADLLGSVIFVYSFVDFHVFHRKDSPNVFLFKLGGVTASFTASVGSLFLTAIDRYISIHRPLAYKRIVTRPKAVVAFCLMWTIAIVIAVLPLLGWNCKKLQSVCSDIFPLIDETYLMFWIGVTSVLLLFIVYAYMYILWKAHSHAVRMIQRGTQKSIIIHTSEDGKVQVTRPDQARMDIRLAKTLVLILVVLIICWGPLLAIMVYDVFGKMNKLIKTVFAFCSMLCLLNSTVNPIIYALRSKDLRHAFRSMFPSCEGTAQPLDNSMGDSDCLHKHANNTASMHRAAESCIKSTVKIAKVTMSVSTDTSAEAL
Chain of Cannabinoid receptor 2 (Mus musculus, UniProt P47936) (P47936 whole entry): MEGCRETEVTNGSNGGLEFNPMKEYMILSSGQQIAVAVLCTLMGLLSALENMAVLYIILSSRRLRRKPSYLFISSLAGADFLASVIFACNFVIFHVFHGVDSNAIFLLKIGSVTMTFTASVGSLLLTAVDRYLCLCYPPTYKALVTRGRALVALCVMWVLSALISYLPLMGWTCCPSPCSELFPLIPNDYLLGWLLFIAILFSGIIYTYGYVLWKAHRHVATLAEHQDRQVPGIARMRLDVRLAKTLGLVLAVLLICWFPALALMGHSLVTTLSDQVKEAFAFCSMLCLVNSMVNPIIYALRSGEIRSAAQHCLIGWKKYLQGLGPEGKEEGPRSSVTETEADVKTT

The Ki is a measure of affinity in units of concentration, obtained from inhibition or displacement. Regarding `CCCC/C=C\C1(c2cc(O)c3c(c2)OC(C)(C)[C@@H]2CCC(=O)C[C@@H]32)CCCC1`, the Ki at Cannabinoid receptor 1 was 1.23 nM; at Cannabinoid receptor 2 [1] it was 5.25 nM; at Cannabinoid receptor 2 [2] it was 7.02 nM.
Consider `CCCC/C=C\C1(c2cc(O)c3c(c2)OC(C)(C)[C@@H]2CCC(=O)C[C@@H]32)CCC1`, for which the Ki at Cannabinoid receptor 1 was 1.13 nM; at Cannabinoid receptor 2 [1], 12 nM; on Cannabinoid receptor 2 [2] it was 15.1 nM.
The ED50 is the dose at which the effect has come halfway, by size or by number of responders. As to `CCCCCCC1(c2cc(O)c3c(c2)OC(C)(C)[C@@H]2CC[C@@H](O)C[C@@H]32)CCC1`, the Ki at Cannabinoid receptor 1 stood at 0.16 nM; on Cannabinoid receptor 2 [1], 4.21 nM; on Cannabinoid receptor 2 [2], 5.13 nM. Also, the ED50 in the assay with Rattus norvegicus [3] came to 0.026 mg/kg.
For the compound `CC1(C)Oc2cc(C3(CCCCCBr)CCC3)cc(O)c2[C@@H]2C[C@H](O)CC[C@H]21`, the Ki at Cannabinoid receptor 1 stood at 1.37 nM.
Turning to `CCCCCc1cc(O)c2c(c1)OC(C)(C)[C@@H]1CCC(=O)C[C@@H]21`, the Ki on Cannabinoid receptor 1 was determined as 333 nM; on Cannabinoid receptor 2 [1], 265 nM.
The matching figures for `CC1(C)Oc2cc(C3(CCCCC#N)CCCC3)cc(O)c2[C@@H]2CC(=O)CC[C@H]21`: 3.14 nM and 2.78 nM.
For the compound `CCCCCCC1(c2cc(O)c3c(c2)OC(C)(C)[C@@H]2CCC(=O)C[C@@H]32)SCCS1`, the Ki at Cannabinoid receptor 1 amounted to 6.57 nM; at Cannabinoid receptor 2 [1] it was 42.3 nM; on Cannabinoid receptor 2 [2], 32.6 nM.
Turning to `CCCCCCC1(c2cc(O)c3c(c2)OC(C)(C)[C@@H]2CCC(=O)C[C@@H]32)CCCC1`, the values for the Ki on Cannabinoid receptor 1, on Cannabinoid receptor 2 [1] and at Cannabinoid receptor 2 [2] were 1.76 nM, 0.97 nM and 3.34 nM, respectively.
Turning to `CC1(C)Oc2cc(C3(CCCCCBr)CCC3)cc(O)c2[C@@H]2CC(=O)CC[C@H]21`, the Ki at Cannabinoid receptor 1 came to 2.33 nM; at Cannabinoid receptor 2 [1] it was 7.56 nM; on Cannabinoid receptor 2 [2] it was 5.88 nM.
The matching figures for `CC1(C)Oc2cc(C3(CCCCCBr)CCCC3)cc(O)c2[C@@H]2CC(=O)CC[C@H]21`: 1.03 nM, 2.59 nM and 1.32 nM.
Consider `CCCCCCC1(c2cc(O)c3c(c2)OC(C)(C)[C@@H]2CCC(=O)C[C@@H]32)CCC1`, for which the Ki turned out to be 0.84 nM on Cannabinoid receptor 1, 13.7 nM on Cannabinoid receptor 2 [1] and 11.9 nM on Cannabinoid receptor 2 [2].
As for `Cc1c(C(=O)NN2CCCCC2)nn(-c2ccc(Cl)cc2Cl)c1-c1ccc(Cl)cc1` [RIMONABANT], the Activity in the assay on Rattus norvegicus [4] worked out at 85.4%; in the assay listed under Rattus norvegicus [5], 48%.
Turning to `CC1(C)Oc2cc(C3(CCCCCCBr)CCCC3)cc(O)c2[C@@H]2CC(=O)CC[C@H]21`, the Ki at Cannabinoid receptor 1 is 4.96 nM; on Cannabinoid receptor 2 [1] it was 1.6 nM; on Cannabinoid receptor 2 [2], 3.02 nM.
Take `CC1(C)Oc2cc(C3(CCCCBr)CCCC3)cc(O)c2[C@@H]2CC(=O)CC[C@H]21`: the Ki on Cannabinoid receptor 1 is 13.1 nM; at Cannabinoid receptor 2 [1], 13.9 nM.
`CC1(C)Oc2cc(C3(CCCCCBr)CCC3)cc(O)c2[C@@H]2C[C@@H](O)CC[C@H]21` had a Ki at Cannabinoid receptor 1 of 1.5 nM.
Consider `CCCCCCC(C)(C)c1cc(O)c2c(c1)OC(C)(C)[C@@H]1CCC(=O)C[C@@H]21` [NABILONE], for which the Ki stood at 2.2 nM on Cannabinoid receptor 1 and 1.8 nM at Cannabinoid receptor 2 [1].
